From ChEMBL document CHEMBL1126267, “A novel synthesis and potent antiinflammatory activity of 4-hydroxy-2(1H)-oxo-1-phenyl-1,8-naphthyridine-3-carboxamides” (1992)

Columns and labels:
Assay type in all cases: functional
Settings in all cases: route oral
[1] = system: Rattus norvegicus; test: Inhibition of Zymosan-induced rat's paw edema(ZPE) after peroral administration of 100 mg/kg dose.
How it was run: (§1)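 Male Wistar rats (about 150 g) were dosed orally with compound suspended in 5% arabic gum, 1 h before a subplantar hind-paw injection of 0.1 mL saline. The irritant was 1% zymosan for 33 or 1% λ-carrageenin for 34. Paw volume was measured by plethysmograph before dosing and at 4 h (zymosan) or 3 h (carrageenin). Swelling is relative to initial volume, as mean ± SEM. % inhibition is versus the control group's mean swelling.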

[2] = system: Rattus norvegicus; test: Antiinflammatory activity on Carrageenan rat's paw edema(CPE) after peroral administration of 100 mg/kg dose with control swelling of 64.2%
[3] = system: Rattus norvegicus; test: Antiinflammatory activity on Zymosan-induced rat's paw edema(ZPE) after peroral administration of 100 mg/kg dose with control swelling of 71.7%
How it was run: (§2)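 Male Wistar rats weighing about 150 g were dosed orally with compound suspended in 5% arabic gum. 1 h later, 1% zymosan in 0.1 mL saline was injected subplantarly into the hind paw. Paw volume was measured by plethysmograph before dosing and 4 h after zymosan, with edema as the volume difference. Inhibition % was derived from mean swelling versus the control group.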

[4] = system: Rattus norvegicus; test: Inhibition of carrageenan-induced rat's paw edema (CPE) after peroral administration of 100 mg/kg dose.; how it was run: as §1
[5] = system: Rattus norvegicus; test: Compound was tested for the inhibition of rat reversed passive Arthus pleurisy after peroral administration of 100 mg/kg dose at 0.65 mL of exudate volume with 0.84 mL of control (injected intrapleurally)
How it was run: (§3)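 Male Wistar rats (about 250 g) were given compound orally before the antiserum. Under ether anesthesia, 0.2 mL rabbit anti-egg albumin antiserum was injected intrapleurally. After 30 min, egg albumin (15 mg/100 g body weight in 0.1 mL saline) was given iv. Rats were killed 4.5 h later and the thoracic cavity was rinsed with 5 mL saline. Exudate volume and infiltrated cell number were measured, with inhibition % versus controls as mean ± SEM.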

[6] = system: Rattus norvegicus; test: Compound was tested for the inhibition of rat reversed passive Arthus pleurisy after peroral administration of 100 mg/kg dose at 4.66*10e6 no of cells with 5.72*10e6 cells of control
How it was run: (§4)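 Male Wistar rats (about 250 g) under ether received 0.2 mL rabbit anti-egg-albumin antiserum intrapleurally. Thirty min later they got 15 mg EA/100 g body weight in 0.1 mL saline iv. Compounds were given orally beforehand. Rats were killed 4.5 h after induction and the thoracic cavity rinsed with 5 mL saline. Exudate volume and infiltrated cell count were read as mean ± SE. % inhibition is versus control.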

[7] = system: Rattus norvegicus; test: Antiinflammatory activity on Carrageenan rat's paw edema(CPE) after peroral administration of 100 mg/kg dose with control swelling of 68.1%
[8] = system: Rattus norvegicus; test: Antiinflammatory activity on Zymosan-induced rat's paw edema(ZPE) after peroral administration of 100 mg/kg dose with control swelling of 62.8%; how it was run: as §2
[9] = system: Rattus norvegicus; test: Compound was tested for the inhibition of rat reversed passive Arthus pleurisy after peroral administration of 100 mg/kg dose at 0.94 mL of exudate volume with 0.86 mL of control (injected intrapleurally); how it was run: as §3
[10] = system: Rattus norvegicus; test: Compound was tested for the inhibition of rat reversed passive Arthus pleurisy after peroral administration of 100 mg/kg dose at 4.35*10e6 no of cells with 3.62*10e6 cells of control; how it was run: as §4
[11] = system: Rattus norvegicus; test: Compound was tested for the inhibition of rat reversed passive Arthus pleurisy after peroral administration of 100 mg/kg dose at 0.42 mL of exudate volume with 0.52 mL of control (injected intrapleurally); how it was run: as §3
[12] = system: Rattus norvegicus; test: Compound was tested for the inhibition of rat reversed passive Arthus pleurisy after peroral administration of 100 mg/kg dose at 2.23*10e6 no of cells with 2.28*10er cells of control; how it was run: as §3
[13] = system: Rattus norvegicus; test: Antiinflammatory activity on Zymosan-induced rat's paw edema(ZPE) after peroral administration of 100 mg/kg dose with control swelling of 72.9%; how it was run: as §2

Compound	inhibition in vivo at 100 mg/kg [1]	Swelling [2]	Swelling [3]	inhibition in vivo at 100 mg/kg [4]	inhibition in vivo at 100 mg/kg [5]	inhibition in vivo at 100 mg/kg [6]	Swelling [7]	Swelling [8]	inhibition in vivo at 100 mg/kg [9]	inhibition in vivo at 100 mg/kg [10]	inhibition in vivo at 100 mg/kg [11]	inhibition in vivo at 100 mg/kg [12]	Swelling [13]
O=C(Nc1ccccc1)c1c(O)c2cccnc2n(-c2ccccc2)c1=O	4.6%	73.8%	68.4%	-15%	–	–	–	–	–	–	–	–	–
Cc1ccc(NC(=O)c2c(O)c3cccnc3n(-c3ccccc3)c2=O)cc1	-3.5%	–	–	2.2%	22.4%	21.5%	66.6%	65%	–	–	–	–	–
CN(C)CCNC(=O)c1c(O)c2cccnc2n(-c2ccccc2)c1=O	22.6%	52.4%	55.5%	18.4%	–	–	–	–	-10.4%	-16.6%	–	–	–
CNC(=O)c1c(O)c2cccnc2n(-c2ccccc2)c1=O	9.6%	50.7%	–	21%	–	–	–	–	–	–	22.3%	3.2%	65.9%
O=C(Nc1ccccn1)c1c(O)c2cccnc2n(-c2ccccc2)c1=O	-13.5%	54.8%	81.4%	14.6%	–	–	–	–	–	–	–	–	–
